Active and inactive are the calls of the source. No cut-off for these calls is given here.
How the values were obtained:
HeLa [1] = test: Cytotoxicity against human HeLa cells assessed as cell viability after 24 hrs by MTT assay; type: functional, cell-based
In short: (§1)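 MTT viability assay. Cells were seeded at 1 × 10^4 cells/well in complete medium and grown 24 h. Medium was replaced with fresh medium containing peptide over a concentration series and incubated 24 h. MTT (5 mg/mL) was added for 4 h, formazan was dissolved in DMSO, and A490 was read. IC50 was derived from mean ± SD of three independent experiments.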

MCF7 [2] = test: Cytotoxicity against human MCF7 cells assessed as cell viability after 24 hrs by MTT assay; type: functional, cell-based; details: for IC50: MCF7, 24 h; in short: as §1
A549 [3] = test: Cytotoxicity against human A549 cells assessed as cell viability after 24 hrs by MTT assay; type: functional, cell-based; details: for IC50: A549, 24 h; in short: as §1
[4] = Cytotoxicity against HLF assessed as cell viability after 24 hrs by MTT assay; parameters: species or system Homo sapiens; details: for IC50: Homo sapiens, HLF; in short: as §1
[5] = Cytotoxicity against human 293T cells assessed as cell viability after 24 hrs by MTT assay; type: cell-based, HEK-293T; details: for IC50: Homo sapiens, HEK-293T; in short: as §1
HUVEC [6] = test: Cytotoxicity against HUVEC assessed as cell viability after 24 hrs by MTT assay; type: cell-based, Homo sapiens; details: for IC50: Homo sapiens, HUVEC; in short: as §1
[7] = Hemolytic activity in mouse RBC at 0.39 to 50 uM after 1 hr; type: ADME, cell-based; details: erythrocyte
In short: (§2)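 Heparinized fresh mouse blood: RBCs were washed three times in 0.9% saline and diluted to 4.0 × 10^8 cells/mL. Peptides at various concentrations were incubated with the RBCs 1 h at 37 °C. After centrifugation at 1000 rpm for 10 min, supernatant absorbance was read at 540 nm, with 1% Triton X-100 set as 100% hemolysis.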

HeLa [8] = test: Induction of morphological changes in human HeLa cells assessed as membrane leakage at 5 uM after 30 mins by microscopic method; type: functional, cell-based
In short: (§3)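 HeLa cells were co-incubated with 5 μM peptide for 30 min. Morphology was then examined under the microscope.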

HeLa [9] = test: Induction of morphological changes in human HeLa cells assessed as membrane fragmentation at 5 uM after 30 mins by microscopic method; type: functional, cell-based; in short: as §3
HeLa [10] = test: Cytotoxicity against human HeLa cells assessed as cell mortality at 5 uM after 5 mins by Hoechst 33342/propidium iodide staining-based assay; type: functional
In short: (§4)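 HeLa cells treated with 5 μM peptide were co-stained with Hoechst 33342 (stains all nuclei) and propidium iodide (stains only membrane-compromised cells). Fluorescence imaging was done at time points up to 30 min.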

HeLa [11] = test: Cytotoxicity against human HeLa cells assessed as cell mortality at 5 uM after 5 mins by MTT assay; type: functional, cell-based
[12] = Drug uptake in plasma membrane of human HeLa cells at 5 uM after 2 to 30 mins using iridium dye labeled compound by confocal microscopic method; type: ADME, cell-based
In short: (§5)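 Peptides were labelled at the N-terminal His with [Ir(ppy)2(H2O)2]OTf: 200 μM each, mixed 1:1 in PBS, 2 h at 37 °C in the dark. HeLa cells (1 × 10^5 per dish, grown 24 h) were exposed to 5 μM labelled peptide. Live-cell confocal images were taken at 0, 5 and 15 min (excitation 403 nm, emission 500–560 nm).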

HeLa [13] = test: Induction of apoptosis in human HeLa cells assessed as caspase-3 activation at 5 uM measured up to 4 hrs by caspase-glo assay; type: functional, cell-based
In short: (§6)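 Cells in 96-well plates were exposed to 5 μM peptide for 5, 10, 15 or 30 min, or 1, 2, 3 or 4 h. Caspase-Glo 3/7 reagent was added, the plate shaken 30 s and incubated 2 h at room temperature, and luminescence was read.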

HeLa [14] = test: Cytotoxicity against human HeLa cells assessed as lethality at 5 uM at 0 degC after 30 mins by MTT assay; type: functional, cell-based
In short: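 HeLa cells were incubated with peptide over a range of concentrations at 0 or 37 °C for 30 min. Lethality was then measured by MTT, with A490 read after DMSO solubilization.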

[15] = Hemolytic activity in mouse RBC after 1 hr; type: ADME, cell-based, Erythrocyte; details: red blood cells; in short: as §2
HeLa [16] = test: Induction of shrinkage of human HeLa cells at 5 uM after 30 mins by microscopic method; type: functional, cell-based; in short: as §3
HeLa [17] = test: Induction of appearance of rounded human HeLa cells at 5 uM after 30 mins by microscopic method; type: functional, cell-based; in short: as §3
HeLa [18] = test: Induction of morphological changes in human HeLa cells at 5 uM after 30 mins by microscopic method; type: functional, cell-based; in short: as §3
HeLa [19] = test: Cytotoxicity against human HeLa cells assessed as cell mortality at 5 uM after 30 mins by Hoechst 33342/propidium iodide staining-based assay; type: functional; in short: as §4
HeLa [20] = test: Cytotoxicity against human HeLa cells assessed as cell mortality at 5 uM after 6 hrs by MTT assay; type: functional, cell-based
[21] = Drug uptake in cytoplasm of human HeLa cells at 5 uM after 2 to 30 mins using iridium dye labeled compound by confocal microscopic method; type: ADME, cell-based; in short: as §5
HeLa [22] = test: Induction of apoptosis in human HeLa cells assessed as viable cells at 5 uM after 15 mins by annexin V/FITC staining-based flow cytometric method (reference value: 99.8%); type: functional; details: 0.25 h, read-out: Activity
In short: (§7)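 Cells were grown 24 h in 6-well plates, then exposed to 5 μM peptide for 15 min. They were collected, washed twice with PBS, and stained with annexin V-FITC plus PI for 20 min at room temperature in the dark before flow cytometry.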

HeLa [23] = test: Induction of apoptosis in human HeLa cells assessed as early apoptotic cells at 5 uM after 15 mins by annexin V/FITC staining-based flow cytometric method (reference value: 0.1%); type: functional; in short: as §7
HeLa [24] = test: Induction of apoptosis in human HeLa cells assessed as late apoptotic cells at 5 uM after 15 mins by annexin V/FITC staining-based flow cytometric method relative to control; type: functional; in short: as §7
HeLa [25] = test: Induction of apoptosis in human HeLa cells assessed as necrotic cells at 5 uM after 15 mins by annexin V/FITC staining-based flow cytometric method relative to control; type: functional; in short: as §7
HeLa [26] = test: Induction of apoptosis in human HeLa cells assessed as caspase-3 activation at 5 uM after 5 mins by caspase-glo assay; type: functional, cell-based; in short: as §6
HeLa [27] = test: Induction of apoptosis in human HeLa cells assessed as caspase-3 activation at 5 uM after 1 to 4 hrs by caspase-glo assay; type: functional, cell-based; in short: as §6
HeLa [28] = test: Induction of apoptosis in human HeLa cells assessed as caspase-3 cleavage at 5 uM after 5 mins by Western blot method; type: functional, cell-based
In short: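 HeLa cells (8 × 10^5 per 100 mm dish, grown 24 h) were exposed to 5 μM peptide for 5, 10 or 15 min. Lysates (with 1 mM PMSF) were run on 15% SDS-PAGE and blotted to PVDF. Blots were probed overnight at 4 °C with rabbit monoclonal anti-cleaved caspase-3, then HRP goat anti-rabbit, and detected by ECL with actin as loading control.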

HeLa [29] = test: Cytotoxicity against human HeLa cells assessed as lethality at 5 uM after 30 mins by MTT assay; type: functional
In short: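 HeLa cells were grown in DMEM with 10% FBS and seeded at 1 × 10^4 cells/well, then grown 24 h. Medium was replaced with fresh medium containing 5 μM peptide for 30 min. MTT was added for 4 h and formazan was dissolved in DMSO (10 min, 37 °C). Lethality was read as absorbance at 490 nm.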

HeLa [30] = test: Cytotoxicity against human HeLa cells assessed as lethality at 5 uM after 30 mins in presence of caspase-3 inhibitor Ac-DEVD-CHO by MTT assay; type: functional
In short: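 HeLa cells were seeded at 1 × 10^4 cells/well and grown 24 h. They were pretreated 30 min with 50 μM Ac-DEVD-CHO, then incubated with or without 5 μM peptide for 30 min. Survival was measured by MTT: 4 h with MTT, DMSO solubilisation, absorbance at 490 nm.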

HeLa [31] = test: Induction of reactive oxygen species generation in human HeLa cells at 5 uM after 30 mins by DCFH-DA staining-based fluorescence assay; type: functional, cell-based
In short: (§8)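 Cells in 96-well plates were loaded with DCFH-DA for 20 min at 37 °C, then treated with or without 5 μM peptide for 30 min. After a PBS wash, DCF fluorescence was read at 485/535 nm and expressed as fold change versus untreated cells.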

A549 [32] = test: Induction of reactive oxygen species generation in human A549 cells at 5 uM after 30 mins by DCFH-DA staining-based fluorescence assay; type: functional, cell-based; in short: as §8
MCF7 [33] = test: Induction of reactive oxygen species generation in human MCF7 cells at 5 uM after 30 mins by DCFH-DA staining-based fluorescence assay; type: functional, cell-based; in short: as §8
HUVEC [34] = test: Induction of reactive oxygen species generation in HUVEC at 5 uM after 30 mins by DCFH-DA staining-based fluorescence assay; type: cell-based; details: human, 0.5 h; in short: as §8
[35] = Induction of reactive oxygen species generation in human 293T cells at 5 uM after 30 mins by DCFH-DA staining-based fluorescence assay; type: cell-based; details: hek-293t, 0.5 h; in short: as §8
[36] = Induction of reactive oxygen species generation in HLF at 5 uM after 30 mins by DCFH-DA staining-based fluorescence assay; details: human, 0.5 h; in short: as §8
MCF7 [37] = test: Selectivity index, ratio of IC50 for HLF to IC50 for human MCF7 cells
HeLa [38] = test: Selectivity index, ratio of IC50 for HLF to IC50 for human HeLa cells
A549 [39] = test: Selectivity index, ratio of IC50 for HLF to IC50 for human A549 cells
MCF7 [40] = test: Selectivity index, ratio of IC50 for human 293T cells to IC50 for human MCF7 cells; type: functional
HeLa [41] = test: Selectivity index, ratio of IC50 for human 293T cells to IC50 for human HeLa cells; type: functional
A549 [42] = test: Selectivity index, ratio of IC50 for human 293T cells to IC50 for human A549 cells; type: functional
MCF7 [43] = test: Selectivity index, ratio of IC50 for HUVEC to IC50 for human MCF7 cells
HeLa [44] = test: Selectivity index, ratio of IC50 for HUVEC to IC50 for human HeLa cells
A549 [45] = test: Selectivity index, ratio of IC50 for HUVEC to IC50 for human A549 cells

H-HGGKLLKLLKKLLKLLK-NH2
IC50 (HeLa [1]): 3.3 µM | Activity (MCF7 [2]): Active | Activity (A549 [3]): Active | Activity ([4]; human, hlf): Toxic | Activity ([5]; human, hek-293t): Toxic | Activity (HUVEC [6]; human, huvec): Toxic | Activity [7]: Toxic

H-HGGRLLRLLRRLLRLLR-NH2
IC50 (HeLa [1]): 3.7 µM | Activity (HeLa [8]): Active | Activity (HeLa [9]): Active | Activity (HeLa [10]): Active | Activity (HeLa [11]): Active | Drug uptake [12]: Active | Activity (HeLa [13]): inactive | IC50 (MCF7 [2]): 2.5 µM | IC50 (A549 [3]): 4.3 µM | IC50 [4]: 6.3 µM | IC50 [5]: 9.6 µM | IC50 (HUVEC [6]): 8.4 µM | Activity (HeLa [14]): Active | HC50 at 1 h [15]: 2900 nM

CC(C)C[C@H](NC(=O)[C@H](CCCNC(=N)N)NC(=O)[C@H](CC(C)C)NC(=O)[C@H](CC(C)C)NC(=O)[C@H](CCCNC(=N)N)NC(=O)[C@H](CCCNC(=N)N)NC(=O)[C@H](CC(C)C)NC(=O)[C@H](CCCNC(=N)N)NC(=O)[C@H](CC(C)C)NC(=O)[C@H](CC(C)C)NC(=O)[C@H](CCCNC(=N)N)NC(=O)[C@H](CC(C)C)NC(=O)[C@H](CC(C)C)NC(=O)[C@H](CCCNC(=N)N)NC(=O)CNC(=O)CNC(=O)[C@@H](N)Cc1cnc[nH]1)C(N)=O
IC50 (HeLa [1]): 4.2 µM | Activity (HeLa [16]): Active | Activity (HeLa [17]): Active | Activity (HeLa [18]): inactive | Activity (HeLa [10]): inactive | Activity (HeLa [19]): Active | Activity (HeLa [11]): inactive | Activity (HeLa [20]): Active | Drug uptake [21]: Active | viability at 5 µM (HeLa [22]): 46.3% | Activity (HeLa [23]): 45.9% | Activity (HeLa [24]): 7.7% | Activity (HeLa [25]): 0.1% | Activity (HeLa [26]): Active | Activity (HeLa [27]): inactive | Activity (HeLa [28]): Active | Activity (HeLa [29]): 56% | Activity (HeLa [30]): 20% | IC50 (MCF7 [2]): 4.5 µM | IC50 (A549 [3]): 4.8 µM | IC50 [4]: 21.4 µM | IC50 [5]: 41.6 µM | IC50 (HUVEC [6]): 19 µM | Activity (HeLa [31]): Active | Activity (A549 [32]): Active | Activity (MCF7 [33]): Active | Activity (HUVEC [34]): Non-toxic | Activity [35]: Non-toxic | Activity [36]: Non-toxic | Ratio IC50 (MCF7 [37]): 4 | Ratio IC50 (HeLa [38]): 4 | Ratio IC50 (A549 [39]): 4 | Ratio IC50 (MCF7 [40]): 4 | Ratio IC50 (HeLa [41]): 4 | Ratio IC50 (A549 [42]): 4 | Ratio IC50 (MCF7 [43]): 4 | Ratio IC50 (HeLa [44]): 4 | Ratio IC50 (A549 [45]): 4 | Activity (HeLa [14]): inactive | HC50 at 1 h [15]: > 200000 nM

Reference: ChEMBL document CHEMBL3826940, “Amphipathicity Determines Different Cytotoxic Mechanisms of Lysine- or Arginine-Rich Cationic Hydrophobic Peptides in Cancer Cells” (J Med Chem, 2016)
